Screening data (PubChem BioAssay)
Only some compounds are listed: those with a hit (about 1.4% of all), similar ones and a draw of the others.
UCH37 DUB inh: blocks the human deubiquitinase UCH37 | AID 588478 | purified proteasome/UCH37, Ub-AMC cleavage fluorescence | inhibition, % (no concentration beside the values) | 330,000 compounds, 0.33% hits;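 active means mean inhibition over replicate wells above about 20%, limit read from the data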;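 further: 0% = compound-free wells with enzyme and 100% = wells lacking proteasome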
Target sequence (Q9Y5K5 whole entry, looked up): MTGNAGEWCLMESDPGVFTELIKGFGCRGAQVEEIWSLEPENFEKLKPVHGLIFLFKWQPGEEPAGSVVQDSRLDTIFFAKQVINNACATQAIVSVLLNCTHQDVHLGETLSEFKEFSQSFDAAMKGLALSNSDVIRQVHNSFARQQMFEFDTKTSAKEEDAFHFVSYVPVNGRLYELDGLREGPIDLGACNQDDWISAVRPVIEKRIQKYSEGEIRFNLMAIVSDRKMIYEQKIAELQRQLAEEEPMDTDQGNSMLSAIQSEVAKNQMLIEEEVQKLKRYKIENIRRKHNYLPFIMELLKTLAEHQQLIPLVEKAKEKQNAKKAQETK
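system = Proteasome-associated human UCH37 deubiquitinase | amount = 0.15 nM proteasome as dispensed | medium = pH 7.4 Tris-HCl (50 mM) with ovalbumin, ATP-MgCl2, DTT | incubation = 30 min preincubation with enzyme, 25 min cleavage at room temperature | detection = AMC fluorescence 355/460 nm | read-out basis = percent inhibition | controls = no-proteasome and no-compound wells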
Fh CTSL1 inh: cathepsin L1 inhibition, PFM18AAP counter-screen; 300,000 compounds, 0.49% hits; AID 1906; inhibition, % at 5.96 µM; recombinant F. hepatica cathepsin L1, Z-Leu-Arg-MCA fluorescence;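 active means inhibition above the mean of all tested compounds plus 3 SD, set per screening campaign, cut at about 17% in these data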;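 further: 0% = plate median of test compound wells and 100% = 1 µM Z-Phe-Ala-diazomethylketone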
Neddyl block: cullin neddylation inhibition; AID 651699; TR-FRET cullin neddylation, biochemical; P61081+Q13564; inhibition, % at 25 µM; 360,000 compounds, 0.58% hits; in the data active means inhibition above about 36%
SUMO HTRF inh: SUMOylation inhibition | inhibition, % at 35 µM | HTRF SUMOylation assay, SAE1/SAE2 + UBC9, in vitro | 290,000 compounds, 0.36% hits | AID 2006; in the data active means inhibition above about 50%, passing the limit was not always enough
Target sequence (P63279 whole entry, looked up): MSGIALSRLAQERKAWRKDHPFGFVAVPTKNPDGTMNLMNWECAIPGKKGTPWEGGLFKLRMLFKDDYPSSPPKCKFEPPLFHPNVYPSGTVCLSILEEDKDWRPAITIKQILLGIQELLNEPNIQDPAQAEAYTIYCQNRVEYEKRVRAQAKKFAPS
* marks the source's active call; other numbers are inactive results; / = not tested or not shown.

SMILES	UCH37 DUB inh	Fh CTSL1 inh	Neddyl block	SUMO HTRF inh
C=CCn1c(SCC(=O)N2CCOCC2)nc2scc(-c3ccco3)c2c1=O	4.2	4.9	8.8	18.9
COc1cccc(OCc2cc(C(=O)NC3CCOCC3)no2)c1	1.4	-2.9	9.1	-1.4
O=C(NN=Cc1cn(Cc2ccccc2)c2ccccc12)c1cc(O)cc(O)c1	-9.1	/	/	/
COc1ccc(Cl)cc1NC(=O)COC(=O)CNC(=O)C1CCCCC1	2.0	/	-20.0	/
Cc1ccccc1C(=O)NC(CC(C)C)C(=O)OCc1cc(=O)n2cc(Br)ccc2n1 (stereo not given)	1.0	27.5*	-131.1	-1.6
Cc1ccc(NC(=O)COC(=O)c2ccc(=O)n(Cc3ccccc3)n2)cc1F	-1.2	13.0	-9.0	/
CC(=NOC(=O)c1c(-c2ccccc2Cl)noc1C)c1cnccn1	1.5	/	/	/
Cc1cc(C(=O)N/N=C/c2ccc(-c3ccc(C)c(Cl)c3)o2)n[nH]1	/	4.8	/	57.7*
CC(C)C[C@H](N)c1nnc(S(=O)(=O)Cc2cccc(F)c2)o1	2.4	72.3*	-6.7	4.1
CC(C)n1c(O)c(N=Nc2ccc(Cl)c(C(=O)O)c2)c2ccccc21	14.7	-1.0	-15.9	5.8
CCOC(=O)c1cc(-c2ccc(/C=C3/C(=O)NC(=O)C(C#N)=C3C)o2)ccc1Cl	22.1*	-0.8	-12.0	8.3
CCN(CC)c1ccc(C(=O)NNC(=O)CCl)cc1	/	58.2*	8.7	-3.2
CC(=NNC(=O)CON=C(C)c1cccs1)c1ccc(N)cc1	2.4	/	/	/
CC(=NNC(=O)c1cc(C(C)C)[nH]n1)c1ccco1	3.7	/	/	/
COc1ccc(C=NNC(=O)c2ccc(COc3cccc4cccnc34)cc2)cc1O	4.2	/	/	/
Cc1cc(NC(=NS(=O)(=O)c2ccc(Cl)cc2)c2ccc(F)cc2)no1	5.5	/	/	/
Cc1ccc2oc3ccccc3c(=O)c2c1	/	/	34.4	/
O=C(NN1C(=O)CSC1=S)C(=O)NN1C(=O)CSC1=S	3.6	4.2	-5.2	95.5*
COc1ccc(O)c(C2(O)C(=O)c3ccccc3C2=O)c1	-0.3	-7.0	-4.4	0.6
CC(=O)N(/N=C1\Sc2ccccc2C1=O)c1ccccc1	/	/	-33.5	44.1
CCc1nnc(NC(=O)c2ccc(-c3ccc(Cl)cc3)o2)s1	-81.5	0.4	6.7	39.6
CCCNC(=O)c1ccc2c(=O)n(Cc3ccco3)c(=S)[nH]c2c1	2.3	-0.1	-16.5	63.6*
CC(=NNc1nc2ccccc2[nH]1)c1ccc2c(c1)OCCO2	-0.3	/	/	/
COc1cccc(-c2c(C(=O)NN=Cc3sccc3C)nnn2-c2nonc2N)c1	-0.5	/	/	/
Cc1ccc(-c2n[nH]c(=S)n2N=C/C=C/c2ccccc2[N+](=O)[O-])cc1	7.2	/	/	/
SMILES	UCH37 DUB inh	Fh CTSL1 inh	Neddyl block	SUMO HTRF inh
Cc1ccc(C(=O)/C=C/c2c[nH]c3ccccc23)cc1	-6.5	2.3	15.7	-22.3
Cc1ccc(-c2ccc(/C=N/NC(N)=S)o2)cc1	/	12.3	3.7	-3.3
CC(C)[C@H](NC(=O)OC(C)(C)C)c1nnc(S(=O)(=O)Cc2c(F)cccc2Cl)o1	4.9	41.3*	-4.8	-2.6
N#Cc1c(NCCCO)nc(-c2ccco2)c2c1CCCC2	-225.1	18.4*	/	2.7
O=C(CNC(=O)c1cccc(F)c1)OCC(=O)N1CCCc2ccccc21	2.0	20.3*	-8.0	-5.8
CC(C)(C)c1ccc2c(c1)OC(C(=O)NN=Cc1ccccn1)CO2 (stereo not given)	3.3	/	/	/
Cc1cc(C)cc(NC(=O)COC(=O)CNC(=O)C2CCCCC2)c1	3.1	/	-1.3	/
Cc1cc(/C=C(\C#N)c2nc3ccccc3[nH]2)c(C)n1C	25.5*	5.5	7.3	10.7
COc1cccc(C(=O)NCCC2=CCCCC2)c1	24.6*	0.4	-2.9	12.4
CCCCc1n[nH]c2c1C(=NO)CC(C)(C)C2	1.1	/	/	/
CC(O)[C@H]1CC[C@H]2[C@@H]3CC[C@H]4C[C@@H](O)CC[C@]4(C)[C@H]3C(=NO)C[C@]12C (stereo not given in full)	0.3	/	/	/
COc1ccc(-c2cc(C(F)(F)F)nc(-n3cncn3)n2)cc1	-54.0	-1.0	/	26.7
COc1ccc(-c2cc(C(=O)Nc3cc(S(N)(=O)=O)ccc3C)c3ccccc3n2)cc1OC	-98.6	22.0*	-13.2	/
O=C(O)c1ccccc1-c1ccc(C=c2sc3nc4cc(Br)cnc4n3c2=O)o1	42.9*	/	-26.1	/
COc1ccc(C=Nn2c(SC)nnc(C(C)(C)C)c2=O)cc1OC	5.0	/	/	/
COc1nc(N)nc(NC(=O)c2cccs2)c1N=O	-4.7	50.3*	19.6	/
CC(C)C[C@H](NC(=O)OC(C)(C)C)c1nnc(SCc2ccccc2)o1	1.8	22.6*	-1.7	-3.5
O=C1OCC2=C1C(c1ccc(F)cc1)c1cc3c(cc1N2)OCO3 (stereo not given)	-183.8	/	41.9*	8.1
CC(=O)Nc1cccc(C(C)=NNC(=O)c2ccc(Cl)cc2Cl)c1	2.1	/	/	/
Cc1ccc(NC2=C(Cl)C(=O)c3ccccc3C2=O)cc1	2.1	4.6	-6.2	-17.8
Cc1cc(C)cc(C(=O)N2CCCCC2)c1	0.7	/	-1.7	/
CC(C(=O)N(C)C1CCS(=O)(=O)C1)N1C(=O)/C(=C/c2ccco2)SC1=S (stereo not given)	7.7	4.0	-1.7	12.7
CCCC(=O)Nc1sc2c(c1C#N)CCCC2	0.4	-2.6	3.2	7.9
CSc1ccccc1C(=O)NCc1ccc(C)cc1	1.6	-0.5	-2.2	6.6
CC(=O)NC1C(=O)N(CCN2CCOCC2)c2ccc(C)cc21 (stereo not given)	14.3	-7.5	-5.3	81.4*
SMILES	UCH37 DUB inh	Fh CTSL1 inh	Neddyl block	SUMO HTRF inh
NC(=NOS(=O)(=O)c1cccc([N+](=O)[O-])c1)c1ccncc1	0.5	/	/	/
Cc1ccccc1NC(=O)CSc1nnc(-c2ccco2)c(-c2ccco2)n1	6.8	7.3	-13.1	64.7*
O=C(NN=Cc1ccco1)c1cc(-c2cccc(Br)c2)nc2ccccc12	-10.7	/	/	/
Cc1onc(C(=O)Nc2sc3c(c2C#N)CCCC3)c1[N+](=O)[O-]	10.2	23.5*	-3.9	-2.8
Cc1ccc(C)c(OCCCC(=O)O)c1	5.0	17.3*	0.0	24.9
O=C(CCl)Nc1cn(-c2ccccc2)nc1-c1ccccc1	4.4	82.0*	9.2	-11.2
C=CCN=c1scc(C)n1N=Cc1ccc(O)c(O)c1	2.1	/	/	/
CC(C)(C)OC(=O)N[C@@H](Cc1ccccc1)c1nnc(S(=O)(=O)Cc2cccc(F)c2)o1	-0.2	31.5*	/	29.7
Cc1cc(=O)n2[nH]c(C)c(-c3ccccc3)c2n1	-0.4	-3.2	27.2	18.7
CCOC(=O)C1CCc2c(ccc3ccccc23)N1CCC#N (stereo not given)	/	/	46.7*	/
O=C(CS(=O)c1ccc(C(F)(F)F)cc1[N+](=O)[O-])Oc1ccccc1 (stereo not given)	7.8	6.4	-25.2	-20.5
